From PubChem
Shown are actives, neighbours in structure and some others; about 1.9% of the full set was active somewhere.
CHRM5 antagonist: antagonists of human muscarinic M5 receptor (CHRM5). actives 0.59% (n = 360,000). AID 624040. inhibition, % at 3 µM. CHO-hM5 cells, Fluo-8 calcium fluorescence, ACh EC80;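 active = inhibition above a per-plate cutoff, the mean of that plate's test compounds plus 3 SD, cut at about 27% in these data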
Target sequence (P08912 whole entry, looked up): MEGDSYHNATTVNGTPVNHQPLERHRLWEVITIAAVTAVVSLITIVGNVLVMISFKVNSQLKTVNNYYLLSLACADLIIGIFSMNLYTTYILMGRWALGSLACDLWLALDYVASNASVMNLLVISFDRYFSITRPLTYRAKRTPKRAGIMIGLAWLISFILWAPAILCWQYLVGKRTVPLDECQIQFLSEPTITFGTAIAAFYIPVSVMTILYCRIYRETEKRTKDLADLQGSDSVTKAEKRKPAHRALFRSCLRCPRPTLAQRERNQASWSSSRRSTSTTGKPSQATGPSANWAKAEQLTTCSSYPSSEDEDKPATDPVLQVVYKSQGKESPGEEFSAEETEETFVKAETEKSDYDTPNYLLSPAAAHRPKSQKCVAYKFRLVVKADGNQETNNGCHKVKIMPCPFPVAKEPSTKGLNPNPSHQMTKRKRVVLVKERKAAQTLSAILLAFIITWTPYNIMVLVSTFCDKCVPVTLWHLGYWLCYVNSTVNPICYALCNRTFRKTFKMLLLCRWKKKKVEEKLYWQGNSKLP
CHRM4 antagonist: blocks acetylcholine activation of human M4 receptor; P08173; CHO-hM4 cells, ACh EC80, Fluo-8 calcium fluorescence; inhibition, % at 3 µM; actives 0.73% (n = 360,000);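 active = inhibition above its plate's cutoff, the mean inhibition of sample wells plus 3 SD, cut at about 27% in these data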
CHRM5 agonist: CHRM5 agonism in calcium assay; CHO-K1 hM5 cells, Fluo-8 calcium fluorescence; 0% DMSO wells, 100% maximal acetylcholine response; P08912; AID 624037; activation, % at 3 µM; actives 0.19% (n = 360,000);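 active = activation above the run's mean over test compounds plus 3 SD, cut at about 23% in these data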;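 also: signal is peak over basal fluorescence ratio across the kinetic read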
M4 ag: CHRM4 agonism in calcium assay. P08173. CHO-K1 hM4/Gqi5, Fluo-8 calcium fluorescence; vehicle 0%, full acetylcholine response 100%. activation, % at 3 µM. actives 0.14% (n = 360,000). AID 624127;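 active = activation above the run mean over all test wells plus 3 SD, cut at about 32% in these data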;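 also: peak over basal fluorescence ratio per well then scaled between controls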
CHRM4 PAM: potentiates acetylcholine response at human M4 receptor; P08173; CHO-K1 hM4/Gqi5, Fluo-8 calcium fluorescence, ACh EC20; 0% = ACh EC20, 100% = maximal ACh; activation, % at 3 µM; actives 0.4% (n = 360,000); AID 624126;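 active = activation above its plate's cutoff, the mean activation of sample wells plus 3 SD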
CHRM5 PAM: positive allosteric modulators of human muscarinic M5 receptor | CHO-K1 hM5, Fluo-8 calcium, ACh EC20 PAM; 0% = ACh EC20, 100% = ACh EC100 | P08912 | actives 0.3% (n = 360,000) | activation, % at 3 µM;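 active = activation above the run cutoff, the mean activation of all test compounds plus 3 SD, cut at about 18% in these data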
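Assay system: CHO-K1 hM5 cells. Also added: acetylcholine at EC20 concentration, added after compound. Dosing: 3 µM, single dose. Times: compound preincubation 140 s before EC20 acetylcholine addition. Signal: Fluo-8 calcium fluorescence. Measure: % activation relative to EC20 and EC100 ACh responses. Repeats: singlicate, one well per test compound.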
Large screens that a line does not name were inactive.

CCCNC(=S)Nc1cccc(C(F)(F)F)c1	none
c1ccc(-c2nnc3oc(-c4cccs4)nn23)cc1	none
CC1(OC(=O)C2CCCC2)C(=O)C=C2C=C(c3ccsc3)N(C3CCCC3)C=C2C1=O (centres undefined)	CHRM5 agonist 38.7
CCOC(=O)/C(=C\c1ccccc1)C(=O)c1cc(C(C)=O)c(Nc2ccccc2)s1	none
COc1ccccc1NC(=S)NCCc1ccc(S(N)(=O)=O)cc1	none
Cc1ccc2nc(CCc3nc4ccc(C)cc4[nH]3)[nH]c2c1	CHRM4 PAM 14
C#CC(=O)CC1(CN(Cc2ccccc2)C(=O)OC(C)(C)C)CCCCC1	CHRM4 antagonist 32
Cc1cc(C(F)F)n2nc(C(=O)Nc3cc(C)on3)nc2n1	CHRM4 PAM 28
CN(C)S(=O)(=O)c1ccc(C(=O)Nc2ccc(CN3CCCC3)cc2)cc1	CHRM4 antagonist 69
COc1ccc(N2CCN(Cc3nc(N)nc(Nc4ccccc4OC)n3)CC2)cc1	CHRM4 antagonist 27
Oc1ccc(-c2cc(-c3ccc(O)cc3)nc(-c3ccccc3)n2)cc1	CHRM4 PAM 34
Cc1ccc(-n2nnnc2Sc2ccc(S(=O)(=O)NCCN(C)C)cc2[N+](=O)[O-])cc1	CHRM4 antagonist 34
O=C(O)/C=C/C(=O)c1ccc2c(c1)CCc1ccccc1-2	none
O=C(Nc1ccccc1-c1ccccc1)NC1CC2CCCC(C1)N2CCc1ccccc1 (centres undefined)	CHRM4 antagonist 29
COc1cccc(NC(=O)c2nc3nc(C)cc(C(F)F)n3n2)c1	none
CCOC(=O)C1(C)CCCCCN1C(=O)c1snnc1C (centres undefined)	none
Cc1ccc(S(=O)(=O)N(C)C)cc1NC(=O)CN1C(=O)NC2(CCCCCC2)C1=O	CHRM5 antagonist 29
Cc1sc2ncnc(N3CCC(C(=O)Nc4ccc(Cl)c(Cl)c4)CC3)c2c1C	CHRM4 PAM 23
Cc1ccc(NS(=O)(=O)c2ccc(-n3cccn3)cc2)cc1F	none
CCNC(=O)NC1c2ccccc2CSc2ccccc21 (centres undefined)	none
O=c1c2ccccc2[nH]c(=S)n1CCN1CCN(Cc2ccccc2)CC1	none
CCc1ccc(/C=N/NC(=O)c2nnn(-c3nonc3N)c2C(C)C)cc1	none
CCCn1nc(C(=O)NNC(=O)Cc2ccc(S(=O)(=O)N3CCOCC3)s2)c2ccccc2c1=O	none
C=CCNC(=O)Nc1ccc2nc(C)sc2c1	none
COC(=O)C[C@H]1CC[C@H](NC(=O)Nc2ccccc2OC)[C@@H](CO)O1	none
CC(C)(C)C(=O)Nc1ccc(S(=O)(=O)Nc2ccccn2)cc1	CHRM4 PAM 25
O=C(N/N=C/c1ccco1)c1cc([N+](=O)[O-])cc([N+](=O)[O-])c1	none
CCN(CC)CC(=O)Nc1c(C)cc(C(C)(C)C)cc1C	none
O=C(CS(=O)(=O)c1ccccc1)Nc1ccc(Br)cn1	CHRM5 PAM 20
O=[N+]([O-])c1cc(C(F)(F)F)ccc1SCC(O)CO (centres undefined)	CHRM5 PAM 26
CCOc1cc2c3c(c1)C(C)=CC(C)(C)N3C(=O)C2=O	CHRM5 agonist 55.5
CN(N)c1nc(C(F)(F)F)nc2ccccc12	none
CC1(C)CC(=O)c2c(O)cc(OCC(=O)Nc3ccc(CCO)cc3)cc2O1	none
O=C(CCc1nnc2n(CCc3ccccc3)c(=O)c3ccccc3n12)NCCCN1CCCCC1	CHRM4 antagonist 37
O=C(Nc1nc(-c2ccccc2)cs1)c1ccccc1NS(=O)(=O)c1ccc(F)cc1	CHRM5 antagonist 42.1, CHRM4 antagonist 31.0
Cc1csc2c(N3CCN(C(=S)Nc4ccc(C(F)(F)F)cc4)CC3)ncnc12	CHRM5 antagonist 30
COc1cccc(-c2c(C(=O)N/N=C/c3cccs3)nnn2-c2nonc2N)c1	CHRM5 agonist 31
Nc1[nH]nc2nc(N3CCCC3)nc(-c3ccccc3)c12	CHRM5 PAM 25
O=C(NC1CC2CCCC(C1)N2C(=O)Nc1ccccc1)C1CC1 (centres undefined)	none
CCOc1ncccc1C(=O)OCC(=O)NC(=O)c1ccccc1	none
O=C(NNS(=O)(=O)c1ccc(Cl)cc1)c1cccc(S(=O)(=O)N2CCOCC2)c1	none
CCC(=O)N1CCCc2cc(S(=O)(=O)N3CCN(c4ncccn4)CC3)ccc21	none
Cc1ccc(N2CC(O)(c3cccs3)[N+]3=C2CCCC3)cc1 (centres undefined)	CHRM5 antagonist 42, CHRM4 antagonist 40
Cc1cc(C)c(S(=O)(=O)Nc2nnc(C(C)C)s2)c(C)c1	none
COc1ccc(-n2ccn(CC(=O)Nc3ccc(OC)cc3OC)c(=O)c2=O)cc1	none
COCc1cc(C)nc(OCC(=O)N/N=C/c2ccc(C)o2)c1C#N	none
Cn1cc(CN2CCC(C(=O)NC(c3ccc(-c4ccccc4)cc3)c3cnccn3)CC2)c2ccccc21 (centres undefined)	CHRM4 antagonist 28
COc1cc(-c2nc3ccccn3c2NCc2ccccc2)ccc1SC1CCCCC1	CHRM4 antagonist 27
OC(C#CCN1CCCC1)(c1ccccc1)c1cccnc1 (centres undefined)	CHRM5 antagonist 76, CHRM4 antagonist 86
S=C(NCc1ccc(Cl)cc1)Nc1ccccc1	none
O=C(COC(=O)c1ccc(O)cc1O)Nc1cc(-c2ccccc2)nn1-c1ccccc1	none
CCCCCOc1ccc(Br)cc1/C(C)=N/NC1=NCCN1	none
COc1ccc(C(=O)C2CCCN(C(=O)Cn3nc(C)cc3C)C2)cc1F (centres undefined)	CHRM4 antagonist 28.9
O=C1c2ccccc2C(c2nnnn2Cc2ccccc2)N1Cc1cccs1 (centres undefined)	none
COCCNC(=O)/C(C#N)=C/c1c(N2CCN(c3ccc(OC)cc3)CC2)nc2c(C)cccn2c1=O	none
CCCCn1nc(C(=O)N(CC(C)C)c2c(N)n(CCCC)c(=O)[nH]c2=O)c2ccccc2c1=O	none
